# Reference: publication PMC3105124 (Brain research, 2011)
# Like-named read-outs stand apart in the source and are kept apart here. Marks after values point to notes of the source that are not given here.
# Tests used:
# [1] = system: L5/L6 spinal nerve ligated male Sprague Dawley rats; test: Thermal hypersensitivity; type: in vivo, rat; conditions: for AUC, paw withdrawal latency (thermal): vehicle AUC=55.52 ± 2.74; for effect on thermal hyperalgesia compared to vehicle or post injury baseline: morphine (10 mg), all time-points and total AUC
# [2] = system: L5/L6 spinal nerve ligated male Sprague Dawley rats; test: Mechanical hypersensitivity; type: in vivo, rat; conditions: for AUC, paw withdrawal threshold (mechanical): vehicle AUC=22.07 ± 3.02
# male Sprague Dawley rats [3] = type: in vivo, rat
# Summary of the method: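 CCK-8sulf (30 ng/0.5 μL, in water) went into the RVM 10 min before. Naloxone (10 mg/kg sc, saline) was given 20 min before. Radiant heat to the plantar hind paw gave withdrawal latency, compared with baseline.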
# [4] = target: human δ opioid receptor (hDOR) (Homo sapiens, UniProt P41143); conditions: ref Agnes et al., 2008, cited from earlier work
# human δ opioid receptor (hDOR), sequence (P41143 whole entry): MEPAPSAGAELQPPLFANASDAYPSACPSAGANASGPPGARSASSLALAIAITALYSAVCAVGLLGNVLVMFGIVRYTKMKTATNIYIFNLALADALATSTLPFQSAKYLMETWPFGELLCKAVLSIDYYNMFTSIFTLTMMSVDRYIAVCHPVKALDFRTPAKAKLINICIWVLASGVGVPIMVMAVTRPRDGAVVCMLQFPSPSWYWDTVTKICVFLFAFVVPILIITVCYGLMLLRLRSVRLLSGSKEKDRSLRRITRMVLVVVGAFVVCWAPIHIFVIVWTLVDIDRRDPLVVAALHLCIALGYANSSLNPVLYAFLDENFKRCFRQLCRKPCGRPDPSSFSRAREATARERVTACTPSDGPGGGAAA
# delta opioid receptor = conditions: ref Agnes et al., 2008; Hruby et al., 2003; cited from earlier work
# mu opioid receptor = conditions: ref Agnes et al., 2008; Hruby et al., 2003; cited from earlier work
# [5] = system: sham-operated male Sprague Dawley rats; test: Thermal paw withdrawal latency in sham-operated animals, intrathecal; type: in vivo, rat; conditions: 45 min time point
# Summary of the method: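 Sham rats had the L5/L6 nerves exposed without ligation, then 5–7 days recovery. An intrathecal catheter ending at the lumbar cord was placed under ketamine/xylazine, with 5–7 days recovery. Test compound in 33% EtOH/water was injected in 5 μL with a 9 μL saline flush. Radiant heat was focused on the ipsilateral hind paw, and latencies were read blinded every 15 min for 60 min. In crossovers, vehicle rats were redosed ≥5 h later.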
# [6] = system: L5/L6 spinal nerve ligated male Sprague Dawley rats; type: in vivo, rat
# μ opioid receptor = conditions: read-out: Ki at the μ opioid receptor; ref Agnes et al., 2008; cited from earlier work
# δ opioid receptor = conditions: read-out: Ki at the δ opioid receptor; ref Agnes et al., 2008; cited from earlier work
# male Sprague Dawley rats [7] = test: Rotarod test for motor impairment or sedation, intrathecal; type: in vivo, rat; conditions: 180 s cutoff
# [8] = target: rat μ opioid receptor (MOR) (Rattus norvegicus, UniProt P33535); conditions: ref Agnes et al., 2008, cited from earlier work
# rat μ opioid receptor (MOR), sequence (P33535 whole entry): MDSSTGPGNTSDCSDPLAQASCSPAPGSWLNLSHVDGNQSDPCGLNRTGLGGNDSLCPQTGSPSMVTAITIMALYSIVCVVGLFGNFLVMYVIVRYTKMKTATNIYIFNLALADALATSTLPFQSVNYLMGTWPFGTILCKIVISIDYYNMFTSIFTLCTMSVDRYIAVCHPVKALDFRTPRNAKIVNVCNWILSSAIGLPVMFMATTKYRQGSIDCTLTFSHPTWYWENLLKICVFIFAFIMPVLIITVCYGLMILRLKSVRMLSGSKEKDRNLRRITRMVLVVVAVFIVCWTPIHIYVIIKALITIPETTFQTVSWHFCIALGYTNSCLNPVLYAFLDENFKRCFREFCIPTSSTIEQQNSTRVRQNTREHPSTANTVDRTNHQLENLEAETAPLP
# CCK-2 receptor = conditions: read-out: Ki at the CCK-2 receptor; ref Agnes et al., 2008; cited from earlier work
# CCK-1 receptor = conditions: read-out: Ki at the CCK-1 receptor; ref Agnes et al., 2008; cited from earlier work
# [9] = 30 μg/5μL intrathecal (gabapentin 30 μg)
compound,measurement,setting,value
"NCC1(CC(=O)O)CCCCC1 [gabapentin, reference compound]","AUC, paw withdrawal latency (thermal)",[1]; gabapentin (30 mg) intrathecal,104.72 ± 11.01
same,effect on thermal hyperalgesia compared to vehicle or post injury baseline,[1]; gabapentin (30 mg) intrathecal,significant efficacy
same,"AUC, paw withdrawal threshold (mechanical)",[2]; [9],25.97 ± 6.68
"CN1CC[C@]23c4c5ccc(O)c4O[C@H]2[C@@H](O)C=C[C@H]3[C@H]1C5 [morphine, reference compound]",Paw Withdrawal Latency (Sec ± SEM),male Sprague Dawley rats [3]; RVM 60 ng/0.5μl with pretreatment (−20min) of naloxone (subcutaneous; 10mg/kg),18.70** Sec
same,effect on thermal hyperalgesia compared to vehicle or post injury baseline,[1]; gabapentin (30 mg) intrathecal,significant efficacy
H-Tyr^1-DNle^2-Gly^3-Trp^4-Nle^5-Asp^6-Phe^7-NH2 [RSA 504],EC50,[4]; read-out: EC50 in GTP-γ-S binding assay at hDOR,0.0055 µM
same,Emax in GTP-γ-S binding assay at hDOR,[4],81 nM
same,in vitro activity in the MVD for delta opioid receptor activity,delta opioid receptor,23 nM
same,in vitro activity in GPI for mu opioid receptor activity,mu opioid receptor,210 nM
same,paw withdrawal latencies in sham animals,[5],significantly increased
same,Paw Withdrawal Latency (Sec ± SEM),male Sprague Dawley rats [3]; RVM 60 ng/0.5μl with pre-administration (−10min) of CCK-8sulf (RVM; 30 ng/0.5 μL),22.35^† Sec
same,effect on CCK-8 induced thermal hypersensitivity,"male Sprague Dawley rats [3]; RVM administration, effect not significantly attenuated by naloxone",reversed the CCK-8 hypersensitivity
same,antinociceptive tolerance (day 7 A50 compared to day one),[6]; intrathecal administration over 7 days,not significantly different
same,"A50, reconstructed antihyperalgesic dose response curve, day 7","[6]; intrathecal, 30 min, day 7 after 30 μg/5μL/day for 6 days (14 days after SNL)",6.45 μg/5μL
same,"A50, antihyperalgesic dose response curve, day one","[6]; intrathecal, 30 min, treatment day 1 (7 days after SNL)",5.89 μg/5μL
same,Ki,μ opioid receptor,0.027 µM
same,attenuation of thermal hyperalgesia compared to vehicle,[1]; 1 μg/5μL intrathecal,did not produce a significant effect
same,attenuation of thermal hyperalgesia compared to vehicle and post-injury baseline,"[1]; 10 μg/5μL and 30 μg/5μL intrathecal, 30 min time point",significantly attenuated
same,"AUC, paw withdrawal latency (thermal)",[1]; 10 μg/5μL intrathecal,83.61 ± 6.40
same,"AUC, paw withdrawal latency (thermal)",[1]; 30 μg/5μL intrathecal,111.10 ± 7.97
same,"A50, antihyperalgesic dose response curve","[1]; intrathecal, peak effect 30 min, day 7 after SNL",6.09 μg/5μL
same,attenuation of mechanical hypersensitivity compared to vehicle,[2]; 3 μg/5μL intrathecal,No significance
same,attenuation of mechanical hypersensitivity compared to post-injury baseline,"[2]; 3 μg/5μL intrathecal, 15, 30 and 45 min post administration",Significant attenuation
same,"AUC, paw withdrawal threshold (mechanical)",[2]; 3 μg/5μL intrathecal,32.53 ± 4.39
same,attenuation of mechanical hypersensitivity compared to vehicle,[2]; 10 μg/5μL and 30 μg/5μL intrathecal (RSA 504: 30 min; RSA 601: all time points),significant attenuation
same,"AUC, paw withdrawal threshold (mechanical)",[2]; 10 μg/5μL intrathecal (morphine 10 μg),39.38 ± 3.17
same,"AUC, paw withdrawal threshold (mechanical)",[2]; [9],44.80 ± 4.93
same,"A50, antiallodynic dose response curve","[2]; intrathecal, peak effect 30 min, day 7 after SNL, von Frey",4.67 μg/5μL
same,Ki,δ opioid receptor,0.023 µM
same,motor impairment or sedation on the rotarod,male Sprague Dawley rats [7],did not result in motor impairment
same,EC50,[8]; read-out: EC50 in GTP-γ-S binding assay at MOR,0.00047 µM
same,Emax in GTP-γ-S binding assay at MOR,[8],110 nM
same,Ki,CCK-2 receptor,0.016 µM
same,Ki,CCK-1 receptor,0.0112 µM
